Assay results: ChEMBL document CHEMBL5674881, “The therapeutic properties of resminostat for hepatocellular carcinoma” (2018)
Calls of active or inactive are those of the source. The calls are words filed in the database; no cut-off is given here.

Tests used:
Hep 3B2 [1] = assay: Anti-proliferative activity against human Hep3B cells assessed as reduction in cell viability at7 nM incubated for 24 hrs by Fluoro Fire-Blue ProViaTox assay; assay type: functional, cell-based; conditions: dose 7.0 nM
Hep 3B2 [2] = assay: Anti-proliferative activity against human Hep3B cells assessed as reduction in cell viability at 1 uM incubated for 24 hrs by Fluoro Fire-Blue ProViaTox assay; assay type: functional, cell-based
Hep 3B2 [3] = assay: Anti-proliferative activity against human Hep3B cells assessed as reduction in cell viability at 20 uM incubated for 24 hrs by Fluoro Fire-Blue ProViaTox assay; assay type: functional, cell-based
Hep 3B2 [4] = assay: Antiinflammatory activity against human Hep3B cells assessed as reduction in resminostat-induced p65 RNA expression level at 50 nM incubated for 24 hrs by qRT-PCR analysis relative to control; assay type: functional; set-up: scale not given: the % may be the effect or the level left
In short: (§1)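 Hep3B treated 24 h with 17-AAG 50 nM, alone, with 30% SGBS conditioned medium, or with resminostat 80 nM. p65 RNA measured by RT-PCR. Nuclear p65 protein measured by transcription-factor ELISA: nuclear extract bound to NFκB consensus-duplex plate for 1 h at room temperature, then anti-p65 and HRP secondary antibodies, then chemiluminescence read. n = 3.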

Hep 3B2 [5] = assay: Anti-proliferative activity against human Hep3B cells assessed as reduction in cell viability at 50 nM measured after 24 hrs by Fluoro Fire-Blue ProViaTox assay; assay type: functional, cell-based
Hep 3B2 [6] = assay: Antiinflammatory activity against human Hep3B cells assessed as reduction in p65 RNA expression level at 50 nM incubated for 24 hrs in presence of SGBS CM by qRT-PCR analysis; assay type: functional, cell-based; in short: as §1
Hep 3B2 [7] = assay: Downregulation of HDAC1 expression in human Hep3B cells at 50 nM incubated for 24 hrs by qRT-PCR analysis; assay type: functional, cell-based
Hep 3B2 [8] = assay: Downregulation of HDAC2 expression in human Hep3B cells at 50 nM incubated for 24 hrs by qRT-PCR analysis; assay type: functional, cell-based
Hep 3B2 [9] = assay: Antiinflammatory activity against human Hep3B cells assessed as reduction in nuclear protein expression level of p65 […] at 50 nM incubated for 24 hrs in presence of SGBS CM by […] analysis; assay type: functional, cell-based; in short: as §1
Hep 3B2 [10] = assay: Antiinflammatory activity against human Hep3B cells assessed as reduction in nuclear protein expression level of p65 […] at 50 nM incubated for 24 hrs by […] analysis; assay type: functional, cell-based; in short: as §1

In the case of `CCCc1cc(C)[nH]c(=O)c1CNC(=O)c1cc(-c2ccnc(N3CCN(C)CC3)c2)cc2c1cnn2C(C)C`, the Activity (Hep 3B2 [1]) is reported as “Active”.
For `COc1cccc2c1C(=O)c1c(O)c3c(c(O)c1C2=O)C[C@@](O)(C(=O)CO)C[C@@H]3O[C@H]1C[C@H](N)[C@H](O)[C@H](C)O1`, the Activity (Hep 3B2 [2]) was “Active”.
In the case of `Nc1nccc2c1ncn2[C@@H]1C=C(CO)[C@@H](O)[C@H]1O`, the Activity (Hep 3B2 [3]) is reported as “Active”.
For `C=CCNC1=C2C[C@@H](C)C[C@H](OC)[C@H](O)[C@@H](C)/C=C(\C)[C@H](OC(N)=O)[C@@H](OC)/C=C\C=C(/C)C(=O)NC(=CC1=O)C2=O` [TANESPIMYCIN], the Activity (Hep 3B2 [4]) was 100%, the Activity (Hep 3B2 [5]) was “Active” and the Activity (Hep 3B2 [6]) was “Active”. For the same molecule, the Activity (Hep 3B2 [7]) was “Active”, the Activity (Hep 3B2 [8]) was “Active” and the Activity (Hep 3B2 [9]) was “Active”. For the same molecule, the Activity (Hep 3B2 [10]) was “Active”.
